Values after ≈ are worked out from the molar mass of the structure shown. Each block holds one molecule with its values, some of them ahead of it.
Columns and labels:
[1] = Aqueous solubility of the compound; format: physicochemical; settings: buffer
[2] = Drug uptake in primary cultured BALB/c mouse airway epithelial cells at 50 uM measured up to 90 mins by LC-MS/MS analysis; format: ADME, cell-based; settings: epithelial cell
Method in brief: (§1)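 Primary airway epithelial cells from BALB/c mice were obtained by collagenase digestion and negative immunomagnetic selection, then grown to confluence on collagen I. Cells were pre-incubated 30 min in serum-free F-12K. For the time course they were exposed to 50 μM LO for up to 120 min; for concentration dependence, to 10–1000 μM LO for 60 min, at 37°C. After ice-cold PBS washes and Triton lysis, intracellular LO and laninamivir were measured by LC-MS/MS and normalized to Lowry protein, in triplicate.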

[3] = Tmax in BALB/cAnNCrlCrlj mouse plasma at 0.5 umol/kg administered intranasally; format: ADME, cell-free; settings: inhaled or intranasal
Method in brief: (§2)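 Female BALB/c mice (7 weeks old) received a single intranasal dose of 0.5 μmol/kg at 2.5 ml/kg, with N=3–4 per time point up to 24 h. Plasma, BAL fluid (3 × 1 ml PBS pH 7.4) and lung homogenate were taken, and AEBSF was added to a final 5 mM. LO and laninamivir were measured by LC-MS/MS. ELF levels were corrected using the urea ratio between plasma and BAL. Non-compartmental analysis on mean concentrations gave Cmax/Tmax by observation, t1/2 from ≥3 terminal log points, and AUClast by the trapezoidal method.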

[4] = AUClast in BALB/cAnNCrlCrlj mouse plasma at 0.5 umol/kg administered intranasally; format: ADME, cell-free; set-up: dose 0.5 umol/kg, time 0 - last, route nasal; settings: inhaled or intranasal; method in brief: as §2
[5] = Lipophilicity, log D of the compound at pH 7.4; format: physicochemical; settings: buffer
[6] = Prodrug activation in primary cultured BALB/c mouse airway epithelial cells assessed as formation of laninamivir measured at 60 mins by LC-MS/MS analysis; format: cell-based; settings: epithelial cell, 1 h; method in brief: as §1
[7] = Prodrug activation in primary cultured BALB/c mouse airway epithelial cells assessed as formation of laninamivir measured at 50 uM measured at 24 hrs by LC-MS/MS analysis; format: cell-based; settings: epithelial cell
Method in brief: (§3)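 Confluent primary BALB/c airway epithelial cells were loaded with 50 μM LO for 60 min and then washed. They were then incubated in drug-free medium at 37°C for up to 24 h, with the medium fully replaced at each sampling point. Cells were washed with ice-cold PBS and lysed. LO and laninamivir in medium and cells were measured by LC-MS/MS and normalized to Lowry protein, in triplicate. Release and hydrolysis rate constants were obtained by first-order compartmental modelling.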

[8] = Elimination half life in BALB/cAnNCrlCrlj mouse epithelial lining fluid at 0.5 umol/kg administered intranasally; format: ADME, tissue-based; method in brief: as §2
Lung [9] = assay: Cmax in BALB/cAnNCrlCrlj mouse lung at 0.5 umol/kg administered intranasally; format: ADME; set-up: dose 0.5 umol/kg, route nasal; settings: in vivo, inhaled_or_intranasal; method in brief: as §2
[10] = Drug uptake in BALB/cAnNCrlCrlj mouse epithelial lining fluid at 0.5 umol/kg administered intranasally measured at 4 hrs by LC-MS/MS analysis; format: ADME, tissue-based; settings: inhaled or intranasal, read-out: Drug uptake
Method in brief: (§4)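 Female BALB/c mice were dosed intranasally at 0.5 μmol/kg (2.5 ml/kg), N=3–4 per time point. At each sampling time, blood was taken by cardiac puncture, BAL was done with 3 × 1 ml PBS, and lungs were homogenized in 50% acetonitrile. LO and laninamivir were quantified by LC-MS/MS, calibrated over 1–100 ng/ml and 0.5–100 ng/ml respectively. ELF concentration was calculated as CBAL × (urea in plasma / urea in BAL).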

[11] = Tmax in BALB/cAnNCrlCrlj mouse lung at 0.5 umol/kg administered intranasally; format: ADME; settings: inhaled or intranasal; method in brief: as §2
[12] = Elimination half life in BALB/cAnNCrlCrlj mouse plasma at 0.5 umol/kg administered intranasally; format: ADME, cell-free; settings: inhaled or intranasal, read-out: beta t1/2 (converted); method in brief: as §2
[13] = Cmax in BALB/cAnNCrlCrlj mouse plasma at 0.5 umol/kg administered intranasally; format: ADME, cell-free; set-up: dose 0.5 umol/kg, route nasal; settings: inhaled or intranasal; method in brief: as §2
[14] = Tmax in BALB/cAnNCrlCrlj mouse epithelial lining fluid at 0.5 umol/kg administered intranasally; format: ADME, tissue-based; settings: inhaled or intranasal; method in brief: as §2
[15] = Prodrug activation in primary cultured BALB/c mouse airway epithelial cells assessed as formation of laninamivir at 50 uM measured up to 60 to 90 mins by LC-MS/MS analysis; format: cell-based; settings: epithelial cell; method in brief: as §1
Lung [16] = assay: AUClast in BALB/cAnNCrlCrlj mouse lung at 0.5 umol/kg administered intranasally; format: ADME; settings: in vivo, inhaled_or_intranasal; method in brief: as §2
Lung [17] = assay: (§5) Elimination half life in BALB/cAnNCrlCrlj mouse lung at 0.5 umol/kg administered intranasally; format: ADME, tissue-based; settings: in vivo, inhaled_or_intranasal; method in brief: as §2
[18] = Cmax in BALB/cAnNCrlCrlj mouse epithelial lining fluid at 0.5 umol/kg administered intranasally; format: ADME, tissue-based; set-up: dose 0.5 umol/kg, route nasal; settings: inhaled or intranasal; method in brief: as §2
[19] = AUClast in BALB/cAnNCrlCrlj mouse epithelial lining fluid at 0.5 umol/kg administered intranasally; format: ADME, tissue-based; set-up: dose 0.5 umol/kg, route nasal, time 0 - last; settings: inhaled or intranasal; method in brief: as §2
[20] = Cmax in BALB/cAnNCrlCrlj mouse epithelial lining fluid treated with laninamivir octanoate at 0.5 umol/kg administered intranasally; format: ADME; set-up: dose 0.5 umol/kg, route nasal; settings: inhaled or intranasal; method in brief: as §2
[21] = Elimination half life in BALB/cAnNCrlCrlj mouse epithelial lining fluid treated with laninamivir octanoate at 0.5 umol/kg administered intranasally; format: ADME; settings: inhaled or intranasal, read-out: beta t1/2 (converted); method in brief: as §2
Lung [22] = assay: Drug uptake in BALB/cAnNCrlCrlj mouse lung at 0.5 umol/kg administered intranasally measured at 24 hrs by LC-MS/MS analysis; format: ADME, tissue-based; settings: in vivo, inhaled_or_intranasal; method in brief: as §4
[23] = Elimination half life in BALB/cAnNCrlCrlj mouse plasma treated with laninamivir octanoate at 0.5 umol/kg administered intranasally; format: ADME, cell-free; settings: inhaled or intranasal, read-out: beta t1/2 (converted); method in brief: as §2
Lung [24] = assay: AUClast in BALB/cAnNCrlCrlj mouse lung treated with laninamivir octanoate at 0.5 umol/kg administered intranasally; format: ADME; settings: in vivo, inhaled_or_intranasal; method in brief: as §2
[25] = AUClast in BALB/cAnNCrlCrlj mouse plasma treated with laninamivir octanoate at 0.5 umol/kg administered intranasally; format: ADME, cell-free; set-up: dose 0.5 umol/kg, time 0 - last, route nasal; settings: inhaled or intranasal; method in brief: as §2
Lung [26] = assay: Drug concentration in BALB/cAnNCrlCrlj mouse lung treated with laninamivir octanoate at 0.5 umol/kg administered intranasally measured at 24 hrs; settings: in vivo, inhaled_or_intranasal
[27] = Elimination half life in human treated with laninamivir octanoate administered intranasally; format: ADME, organism-based; settings: in vivo, inhaled or intranasal, read-out: beta t1/2 (converted)
Plasma = assay: Drug uptake in BALB/cAnNCrlCrlj mouse plasma at 0.5 umol/kg administered intranasally measured after 8 hrs by LC-MS/MS analysis; format: ADME, cell-free; settings: inhaled_or_intranasal; method in brief: as §4
[28] = Drug level in primary cultured BALB/c mouse airway epithelial cells treated with laninamivir octanoate at 50 uM measured at 24 hrs by LC-MS/MS analysis; format: ADME, cell-based; settings: epithelial cell; method in brief: as §3
[29] = Cmax in BALB/cAnNCrlCrlj mouse plasma treated with laninamivir octanoate at 0.5 umol/kg administered intranasally; format: ADME, cell-free; set-up: dose 0.5 umol/kg, route nasal; settings: inhaled or intranasal; method in brief: as §2
[30] = Elimination half life in BALB/cAnNCrlCrlj mouse lung treated with laninamivir octanoate at 0.5 umol/kg administered intranasally; format: ADME, tissue-based; settings: inhaled or intranasal, read-out: beta t1/2 (converted); method in brief: as §2
[31] = AUClast in BALB/cAnNCrlCrlj mouse epithelial lining fluid treated with laninamivir octanoate at 0.5 umol/kg administered intranasally; format: ADME, tissue-based; set-up: dose 0.5 umol/kg, time 0 - last, route nasal; settings: inhaled or intranasal; method in brief: as §2
[32] = Tmax in BALB/cAnNCrlCrlj mouse plasma treated with laninamivir octanoate at 0.5 umol/kg administered intranasally; format: ADME, cell-free; settings: inhaled or intranasal; method in brief: as §2
[33] = Drug level in primary cultured BALB/c mouse airway epithelial cells treated with laninamivir octanoate at 50 uM measured up 60 to 90 mins by LC-MS/MS analysis; format: ADME, cell-based; settings: epithelial cell; method in brief: as §1
[34] = Tmax in human treated with laninamivir octanoate at 40 mg administered intranasally; format: ADME, organism-based; settings: in vivo, inhaled or intranasal
[35] = Tmax in BALB/cAnNCrlCrlj mouse epithelial lining fluid treated with laninamivir octanoate at 0.5 umol/kg administered intranasally; format: ADME, tissue-based; settings: inhaled or intranasal; method in brief: as §2
[36] = Drug uptake in BALB/cAnNCrlCrlj mouse epithelial lining fluid treated with laninamivir octanoate at 0.5 umol/kg administered intranasally measured at 24 hrs by LC-MS/MS analysis; format: ADME, tissue-based; settings: inhaled or intranasal, read-out: Drug uptake; method in brief: as §4
[37] = as §5; format: ADME, tissue-based; settings: BALB/cAnNCrlCrlj, lung, inhaled or intranasal, 0.5 umol/kg, read-out: beta t1/2 (converted); method in brief: as §2
[38] = Drug uptake in BALB/cAnNCrlCrlj mouse epithelial lining fluid treated with laninamivir octanoate at 0.5 umol/kg administered intranasally measured at 4 hrs by LC-MS/MS analysis; format: ADME; settings: inhaled or intranasal, read-out: Drug uptake; method in brief: as §4
Lung [39] = assay: Cmax in BALB/cAnNCrlCrlj mouse lung treated with laninamivir octanoate at 0.5 umol/kg administered intranasally; format: ADME; set-up: dose 0.5 umol/kg, route nasal; settings: in vivo, inhaled_or_intranasal; method in brief: as §2
[40] = Tmax in BALB/cAnNCrlCrlj mouse lung treated with laninamivir octanoate at 0.5 umol/kg administered intranasally; format: ADME; settings: inhaled or intranasal; method in brief: as §2

solubility [1]: 1270 µM (≈ 600 µg/mL)
Drug uptake [2]: Active
Tmax [3]: 0.5 h
AUC(0-t) [4]: 0.323 µM·h
logD [5]: -0.01
Drug metabolism [6]: Dose-dependent effect
Drug metabolism [7]: metabolite_detected
beta t1/2 ([8]; in vivo, inhaled_or_intranasal): 1.1 h
Cmax (Lung [9]): 1760 pmol/g
concentration at 4 h [10]: 348 nM
Tmax [11]: 0.5 h
half-life [12]: 0.6 h
Cmax [13]: 242 nM
Tmax [14]: 1.98 min
Drug metabolism [15]: metabolite_detected
AUClast (Lung [16]): 4480 pmol·h/g
beta t1/2 (Lung [17]): 1.3 h
Cmax [18]: 20400 nM
AUC(0-t) [19]: 23.6 µM·h
Compound: CCCCCCCC(=O)OC[C@@H](O)[C@@H](OC)[C@@H]1OC(C(=O)O)=C[C@H](NC(=N)N)[C@H]1NC(C)=O [LANINAMIVIR OCTANOATE]

Cmax [20]: 1520 nM
half-life [21]: 25.1 h
Drug uptake (Lung [22]): 282 pmol/g
half-life [23]: 13.1 h
AUClast (Lung [24]): 75800 pmol·h/g
Tmax [3]: 0.5 h
AUC(0-t) [25]: 0.445 µM·h
concentration at 24 h (Lung [26]): 2680 pmol/g
half-life [27]: 72 h
Drug uptake (Plasma): Not Active
Drug metabolism [28]: metabolite_detected
AUC(0-t) [4]: 0.782 µM·h
logD [5]: -2.18
Cmax [29]: 181 nM
half-life ([8]; BALB/cAnNCrlCrlj, epithelial lining fluid, inhaled or intranasal, 0.5 umol/kg, read-out: beta t1/2 (converted)): 25.4 h
Cmax (Lung [9]): 1020 pmol/g
concentration at 4 h [10]: 51.3 nM
Tmax [11]: 0.25 h
half-life [30]: 30.9 h
AUC(0-t) [31]: 26.5 µM·h
Tmax [32]: 1 h
Drug metabolism [33]: metabolite_detected
Tmax [34]: 4 h
Cmax [13]: 478 nM
Tmax [14]: 1.98 min
Tmax [35]: 1 h
concentration at 24 h [36]: 842 nM
AUClast (Lung [16]): 9890 pmol·h/g
half-life [37]: 25 h
concentration at 4 h [38]: 1150 nM
Cmax (Lung [39]): 4350 pmol/g
Tmax [40]: 6 h
Cmax [18]: 19900 nM
AUC(0-t) [19]: 19.6 µM·h
Compound: CO[C@@H]([C@@H]1OC(C(=O)O)=C[C@H](NC(=N)N)[C@H]1NC(C)=O)[C@H](O)CO [LANINAMIVIR]
